Reference: ChEMBL document CHEMBL3112573, “Design, synthesis and evaluation of acridine and fused-quinoline derivatives as potential anti-tuberculosis agents” (Eur J Med Chem, 2014)
In brackets after ≈: the same amount, converted by molar mass.

Key:
Format in all cases: functional
[1] = tested on: Mycobacterium tuberculosis; test: Antimicrobial activity against ofloxacin-resistant Mycobacterium tuberculosis H37Rv SRI 4000 assessed as growth inhibition at MIC after 7 days by broth microdilution assay relative to control
Summary of the method: (§1)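 Broth microdilution per CLSI in Middlebrook 7H9 + OADC; ten two-fold dilutions; inoculum targeted 1.0 × 10^6 CFU/mL M. tuberculosis; 37 °C, ~90% humidity, 7 days. Wells scored visually for turbidity, partial or complete clearing; MIC = lowest concentration visually inhibiting growth; percent inhibition at the MIC also recorded. Duplicates; rifampin or isoniazid positive control, medium-only and organism-only controls.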

[2] = tested on: Mycobacterium tuberculosis; test: Antimicrobial activity against ofloxacin-resistant Mycobacterium tuberculosis H37Rv SRI 4000 assessed as growth inhibition after 7 days by broth microdilution assay; details: H37Rv SRI 4000, 168 h; summary of the method: as §1
[3] = tested on: Mycobacterium tuberculosis; test: Antimicrobial activity against rifampin-resistant Mycobacterium tuberculosis H37Rv SRI 1367 assessed as growth inhibition at MIC after 7 days by broth microdilution assay relative to control; summary of the method: as §1
[4] = tested on: Mycobacterium tuberculosis; test: Antimicrobial activity against rifampin-resistant Mycobacterium tuberculosis H37Rv SRI 1367 assessed as growth inhibition after 7 days by broth microdilution assay; details: H37Rv SRI 1367, 168 h; summary of the method: as §1
[5] = tested on: Mycobacterium tuberculosis; test: Antimicrobial activity against isoniazid-resistant Mycobacterium tuberculosis H37Rv SRI 1369 assessed as growth inhibition at MIC after 7 days by broth microdilution assay relative to control; summary of the method: as §1
[6] = tested on: Mycobacterium tuberculosis; test: Antimicrobial activity against isoniazid-resistant Mycobacterium tuberculosis H37Rv SRI 1369 assessed as growth inhibition after 7 days by broth microdilution assay; details: H37Rv SRI 1369, 168 h; summary of the method: as §1

## Clc1ccc2nc3c(c(-c4ccccc4)c2c1)CCC3
[1]
  growth inhibition (GI): 81%
[2]
  MIC: 12.5 µg/mL (≈ 44.7 µM)
[3]
  growth inhibition (GI): 83%
[4]
  MIC: 6.25 µg/mL (≈ 22.3 µM)
[5]
  growth inhibition (GI): 69%
[6]
  MIC: 6.25 µg/mL (≈ 22.3 µM)

## O=[N+]([O-])c1ccc2nc3c(c(-c4ccccc4)c2c1)CCCC3
[1]
  growth inhibition (GI): 50%
[2]
  MIC: 3.12 µg/mL (≈ 10.3 µM)
[3]
  growth inhibition (GI): 69%
[4]
  MIC: 3.12 µg/mL (≈ 10.3 µM)
[5]
  growth inhibition (GI): 41%
[6]
  MIC: 6.25 µg/mL (≈ 20.5 µM)

## O=[N+]([O-])c1ccc2nc3c(c(-c4ccccc4)c2c1)CCCCC3
[1]
  growth inhibition (GI): 70%
[2]
  MIC: 37.5 µg/mL (≈ 118 µM)
[3]
  growth inhibition (GI): 72%
[4]
  MIC: 37.5 µg/mL (≈ 118 µM)
[5]
  growth inhibition (GI): 52%
[6]
  MIC: 37.5 µg/mL (≈ 118 µM)

## NNC(=O)c1ccncc1 [ISONIAZID]
[3]
  growth inhibition (GI): 85%
[4]
  MIC: 0.02 µg/mL (≈ 0.146 µM)

## CO[C@H]1/C=C/O[C@@]2(C)Oc3c(C)c(O)c4c(O)c(c(/C=N/N5CCN(C)CC5)c(O)c4c3C2=O)NC(=O)/C(C)=C\C=C\[C@H](C)[C@H](O)[C@@H](C)[C@@H](O)[C@@H](C)[C@H](OC(C)=O)[C@@H]1C [RIFAMPIN]
[1]
  growth inhibition (GI): 71%
[2]
  MIC: 1.56 µg/mL (≈ 1.9 µM)
[5]
  growth inhibition (GI): 74%
[6]
  MIC: 0.02 µg/mL (≈ 0.0243 µM)
